Activity calls are given as the source filed them. The rule behind the calls is not given here.
Tests used:
Curvularia lunata = experiment: Antifungal activity against Cochliobolus lunatus strain MUCL 38696 at 100 uM by growth based assay; assay type: functional, organism-based
Procedure, shortened: (§1)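 Mycelial discs cut from 5-day-old cultures were placed centrally on MEA (Blakeslee's formula) agar plates containing inhibitor at 0.1 mM final concentration or solvent control. Plates were incubated at 28°C and growth was scored daily. Radial growth rate (RGR) and initial growth inhibition (IGI) were derived and expressed as percent of the matching solvent control. Each compound was tested in triplicate.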

Aspergillus niger = experiment: Antifungal activity against Aspergillus niger N402 cspA1 at 100 uM by growth based assay; assay type: functional; procedure, shortened: as §1
Pleurotus ostreatus = experiment: Antifungal activity against Pleurotus ostreatus Plo5 at 100 uM by growth based assay; assay type: functional; procedure, shortened: as §1

Row | SMILES | inhibition (Curvularia lunata) | also measured
1 | Cc1cc(C(=O)O)ccc1-n1c(C)ccc1C | inactive | 
2 | Cc1cc(C=O)c(C)n1-c1ccc(C(=O)O)cc1 | inactive | 
3 | O=C(O)c1ccc(C(=O)O)cc1 | inactive | 
4 | O=C(O)c1ccc(-c2cc(F)c(F)cc2F)cc1 | Active | inhibition (Aspergillus niger): Active
5 | O=C(O)c1ccc(-c2ccc(Cl)c(Cl)c2)cc1 |  | inhibition (Aspergillus niger): inactive
6 | O=C(O)c1ccc(N2CCCC2=O)cc1 | inactive | 
7 | O=S(=O)(O)c1cc[n+](-c2ccc(Cl)cc2)cc1 | inactive | 
8 | O=C(O)c1ccc(-c2ccc(Cl)c(F)c2)cc1 | Active | inhibition at 100 µM (Aspergillus niger): 30%; inhibition at 100 µM (Pleurotus ostreatus): 75%
9 | O=C(O)c1ccc(-n2cccc2)cc1 | Active | inhibition (Aspergillus niger): Active; inhibition (Pleurotus ostreatus): inactive
10 | Cc1ccc(C)n1-c1ccc(C(=O)O)cc1 | inactive | 
11 | O=C(O)c1ccc(-c2cccs2)cc1 | Active | inhibition (Aspergillus niger): Active; inhibition (Pleurotus ostreatus): Active
12 | Cn1ccc(-c2ccc(C(=O)O)cc2)n1 | inactive | 
13 | O=C(O)c1ccc(-c2ccc(C(=O)O)cc2)cc1 | inactive | 
14 | O=C(O)c1ccc(-c2cccc(F)c2)cc1 | Active | inhibition (Aspergillus niger): Active
15 | Cc1cc(C)n(-c2ccc(C(=O)O)cc2)n1 | inactive | 
16 | O=C(O)c1ncc(N2CCCC2)cc1Cl | inactive | 

Row | SMILES | inhibition (Curvularia lunata) | also measured
17 | O=C(O)c1ccc(N2CCCC2)nc1 | inactive | 
18 | Cc1ccn(-c2ccc(C(=O)O)c(Cl)c2)n1 | inactive | 
19 | Cc1cc(C)n(-c2ccc(S(=O)(=O)O)cc2)n1 | inactive | 
20 | CC1CCN(c2ccc(C(=O)O)cc2)CC1 | Active | 
21 | O=C(O)c1ccc(-c2ccsc2)cc1 | Active | inhibition at 100 µM (Pleurotus ostreatus): 75%
22 | Cc1cc(C(=O)O)ccc1-n1cccc1 |  | inhibition (Pleurotus ostreatus): inactive
23 | O=C(O)c1ccc(C2CCCCC2)cc1 | inactive | 
24 | O=C(O)c1ccc(-c2ccc(Cl)cc2)cc1 |  | inhibition (Aspergillus niger): inactive
25 | O=C(O)c1ccc(-c2ccc(F)cc2)cc1 | Active | inhibition (Aspergillus niger): Active; inhibition at 100 µM (Pleurotus ostreatus): 75%
26 | O=C(O)c1ccc(N2CCCC2)cc1Cl | inactive | inhibition (Aspergillus niger): Active
27 | O=C(O)c1ccc(F)cc1 | inactive | 
28 | O=C(O)c1ccc2ccccc2c1 | inactive | 
29 | O=C(O)c1ccc(N2CCCCC2)cc1Cl | inactive | 
30 | O=C(O)c1ccc(CN2CCCC2)cc1 | inactive | 
31 | CC(=O)c1cc(C)n(-c2ccc(C(=O)O)cc2)c1C | inactive | 
32 | O=C(O)c1ccc(N2CCCC2)cc1 | inactive | 

— ChEMBL document CHEMBL3593179, “Benzoic acid derivatives with improved antifungal activity: Design, synthesis, structure-activity relationship (SAR) and CYP53 docking studies” (2015)
